The text below walks through data of ChEMBL document CHEMBL1123594, “Antiradiation compounds. 20. 1-Methylquinolinium(and pyridinium)-2-dithioacetic acid derivatives” (J Med Chem, 1987).

Broadly, the LD50 is the dose expected to kill half of the subjects tested. The low end stands for greater toxicity, the high end for lower toxicity.

Molecules are shown by their SMILES.

The test system of data set [1] is Mus musculus. Briefly: Percent protective effect was determined in mice using 849 rads for 30 min after (po) administration of 600 mg/kg. It is filed as functional.
The subject of data set [2] is Mus musculus. Put plainly: Percent protective effect was determined in mice using 849 rads for 30 min after (ip) administration of 600 mg/kg. The data set is classed as functional.
Data set [3] can be described thus: Toxic dose was determined after (ip) administration of a dose of 18.8 mg/kg in mice at 1000-rad-gamma-radiation for 30 mins. It is filed as toxicity, organism-based. Details: dose 18.8 mg/kg. The note with it: mouse, in vivo. The essentials:
(§1)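 Drug-toxicity deaths were counted within the radioprotection groups: 10 female C57 B16 mice, dosed by the route stated, then given whole-body 1000-rad γ-irradiation 30 min later. Deaths attributed to compound toxicity occurred before day 5 and were scored separately from the 30-day survival count.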

Data set [4] deals with Mus musculus. Put plainly: Percent survival was determined over a period of 30 days after intraperitoneal administration of a dose of 4.7 mg/kg in mice. It is filed as functional. To be noted: ip, 720 h. Summed up:
(§2)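 Female C57 B16 mice (18-20 g), groups of 10, dosed ip in water or 10-20% aqueous ethanol (sometimes with Klucel or a Tween). Whole-body 1000-rad γ-irradiation 30 min after dosing. Survival was followed over 30 days, and animals alive beyond 30 days were counted as protected. Testing was done at Walter Reed Army Institute of Research.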

The subject of data set [5] is Mus musculus. Put plainly: Percent survival was determined over a period of 30 days after intraperitoneal administration of a dose of 18.8 mg/kg in mice. The data set is classed as functional. The note with it: ip, 720 h. The essentials:
as §2

The subject of data set [6] is Mus musculus. Put plainly: Percent survival was determined over a period of 30 days after intraperitoneal administration of a dose of 9.4 mg/kg in mice. It is filed as functional. The note with it: ip, 720 h. Summed up: as §2
Data set [7] has as its system Mus musculus. Briefly: Percent survival was determined over a period of 30 days after intraperitoneal administration of a dose of 1.2 mg/kg in mice. To be noted: ip, 720 h. It is filed as functional. Summed up:
as §2

The nature of data set [8]: Toxic dose was determined after (ip) administration of a dose of 4.7 mg/kg in mice at 1000-rad-gamma-radiation for 30 mins. The data set is classed as toxicity, organism-based. Set-up: dose 4.7 mg/kg. The note with it: mouse, in vivo. Summed up: as §1
Data set [9] concerns Mus musculus. Briefly: Percent survival was determined over a period of 30 days after intraperitoneal administration of a dose of 2.3 mg/kg in mice. The note with it: ip, 720 h. The data set is classed as functional. The essentials: as §2
Data set [10] concerns Mus musculus. Briefly: Percent survival was determined over a period of 30 days after intraperitoneal administration of a dose of 0.6 mg/kg in mice. To be noted: ip, 720 h. The data set is classed as functional. The essentials:
as §2

A short description of data set [11]: Toxic dose was determined after (ip) administration of a dose of 2.3 mg/kg in mice at 1000-rad-gamma-radiation for 30 mins. Details: dose 2.3 mg/kg. The note with it: mouse, in vivo. It is filed as toxicity, organism-based. The essentials: as §1
Data set [12] is described as follows: Toxic dose was determined after (ip) administration of a dose of 4.69 mg/kg in mice at 1000-rad-gamma-radiation for 30 mins. The data set is classed as toxicity, organism-based. Set-up: dose 4.69 mg/kg. The note with it: mouse, in vivo. The essentials:
as §1

For data set [13], the system named is Mus musculus. Put plainly: Percent survival was determined over a period of 30 days after intraperitoneal administration of a dose of 4.69 mg/kg in mice. It is filed as functional. To be noted: ip, 720 h. The essentials:
as §2

Data set [14] relates to Mus musculus. Put plainly: Percent survival was determined over a period of 30 days after intraperitoneal administration of a dose of 2.34 mg/kg in mice. To be noted: ip, 720 h. The data set is classed as functional. The essentials:
as §2

The subject of data set [15] is Mus musculus. Put plainly: Percent survival was determined over a period of 30 days after intraperitoneal administration of a dose of 1.17 mg/kg in mice. It is filed as functional. To be noted: ip, 720 h. The essentials:
as §2

Data set [16] in a line: Toxic dose was determined after (ip) administration of a dose of 9.4 mg/kg in mice at 1000-rad-gamma-radiation for 30 mins. The data set is classed as toxicity, organism-based. Details: dose 9.4 mg/kg. To be noted: mouse, in vivo. Summed up: as §1
In data set [17] the test system is Mus musculus. Briefly: Percent protective effect was determined in mice using 825 rads for 30 min after administration of 120 mg/kg. The data set is classed as functional.
Data set [18] relates to Mus musculus. Briefly: Percent survival was determined over a period of 30 days after intraperitoneal administration of a dose of 2.4 mg/kg in mice. The note with it: ip, 720 h. It is filed as functional. Summed up: as §2
The subject of data set [19] is Mus musculus. Briefly: Percent survival was determined over a period of 30 days after intraperitoneal administration of a dose of 150 mg/kg in mice. The data set is classed as functional. The note with it: ip, 720 h. The essentials: as §2
Data set [20] relates to Mus musculus. Put plainly: Percent survival was determined over a period of 30 days after intraperitoneal administration of a dose of 37.5 mg/kg in mice. It is filed as functional. The note with it: ip, 720 h. Summed up:
as §2

Data set [21] relates to Mus musculus. Put plainly: Percent survival was determined over a period of 30 days after intraperitoneal administration of a dose of 75 mg/kg in mice. It is filed as functional. To be noted: Mus musculus, ip, 720 h. The essentials:
as §2

The nature of data set [22]: Toxic dose was determined after (ip) administration of a dose of 150 mg/kg in mice at 1000-rad-gamma-radiation for 30 mins. The data set is classed as toxicity, organism-based. Details: dose 150 mg/kg. The note with it: mouse, in vivo. The essentials: as §1
Data set [23] can be described thus: Toxic dose was determined in 10-20% ethanol by ip administration in mice. The radiation protective properties were evaluated for groups of 10 mice exposed to 849-rad-gamma-radiation 30 min after dosing. The data set is classed as toxicity, organism-based. To be noted: mouse, in vivo.
For data set [24], the system named is Mus musculus. Put plainly: Percent survival was determined over a period of 30 days after intraperitoneal administration of a dose of 1200 mg/kg in mice. The data set is classed as functional. To be noted: ip, 720 h. Summed up:
as §2

Data set [25] deals with Mus musculus. Put plainly: Percent survival was determined over a period of 30 days after intraperitoneal administration of a dose of 300 mg/kg in mice. To be noted: ip, 720 h. It is filed as functional. Summed up: as §2
Data set [26] relates to Mus musculus. Briefly: Percent survival was determined over a period of 30 days after intraperitoneal administration of a dose of 600 mg/kg in mice. It is filed as functional. To be noted: ip, 720 h. The essentials:
as §2

Data set [27] can be described thus: Toxic dose was determined after (ip) administration of a dose of 1200 mg/kg in mice at 1000-rad-gamma-radiation for 30 mins. The data set is classed as toxicity, organism-based. Details: dose 1200 mg/kg. To be noted: mouse, in vivo. The essentials:
as §1

In the case of `N#CC(C(=O)N1CCCC1)=C([S-])[S-].[K+].[K+]`, the values for the Protective effect in the data set on Mus musculus [1] and in the data set on Mus musculus [2] were 30% and 80%, respectively.

`CS/C(=C\c1cccc[n+]1C)N1CCOCC1.[I-]` gave an LD50 at 0.5 h in data set [3] of 50 mg/kg. In addition, the survival at 4.7 mg/kg in the data set with Mus musculus [4] came to 0%. This molecule also returned a survival at 18.8 mg/kg in the data set with Mus musculus [5] of 0%. Besides, in the data set with Mus musculus [6], the survival at 9.4 mg/kg was 0%.

`CCCCCCSC(=Cc1cccc[n+]1C)SCCCCCC.[I-]` came in with a survival at 1.2 mg/kg in the data set with Mus musculus [7] of 0%. The same molecule showed an LD50 at 0.5 h in data set [8] of 5 mg/kg. In the data set with Mus musculus [4], this molecule yielded a survival at 4.7 mg/kg of 0%. Besides, the survival at 2.3 mg/kg in the data set on Mus musculus [9] was found to be 0%.

The molecule `CCCCSC(=Cc1cccc[n+]1C)SCCCC.[I-]` displayed a survival at 1.2 mg/kg in the data set on Mus musculus [7] of 10%. The molecule further came in with a survival at 0.6 mg/kg with Mus musculus [10] of 0%. In data set [11], this molecule gave an LD50 at 0.5 h of 3 mg/kg. This molecule came in with a survival at 2.3 mg/kg with Mus musculus [9] of 30%.

For the molecule `CS/C(=C\c1ccc2ccccc2[n+]1C)N1CCCCC1.[I-]`, the LD50 at 0.5 h in data set [12] came to 5 mg/kg. The molecule further showed a survival at 4.69 mg/kg in the data set with Mus musculus [13] of 10%. Besides, in the data set on Mus musculus [14], the survival at 2.34 mg/kg worked out at 70%. The survival at 1.17 mg/kg in the data set on Mus musculus [15] is 30%.

Regarding `CSC(=Cc1cccc(C=C(SC)SC)[n+]1C)SC.[I-]`, in data set [16], the LD50 at 0.5 h came to 25 mg/kg. The same molecule returned a survival at 4.7 mg/kg with Mus musculus [4] of 10%. The same molecule returned a survival at 9.4 mg/kg in the data set on Mus musculus [6] of 30%. Also, in the data set with Mus musculus [9], the survival at 2.3 mg/kg was 10%.

`CSC(=Cc1c2ccccc2cc[n+]1C)SC.[I-]`: the LD50 at 0.5 h in data set [16] was 15 mg/kg. For the same molecule, in the data set on Mus musculus [4], the survival at 4.7 mg/kg was determined as 0%. The molecule further displayed a survival at 9.4 mg/kg with Mus musculus [6] of 20%. This molecule came in with a survival at 2.3 mg/kg in the data set with Mus musculus [9] of 0%.

Molecule `COc1ccc2c(ccc(C=C(SC)SC)[n+]2C)c1.[I-]` showed a median lethal dose (LD50) at 0.5 h in data set [16] of 30 mg/kg. Further, the survival at 4.7 mg/kg in the data set on Mus musculus [4] turned out to be 0%. This molecule also displayed a survival at 9.4 mg/kg in the data set on Mus musculus [6] of 0%. In the data set with Mus musculus [9], this molecule showed a survival at 2.3 mg/kg of 0%.

On to `N#CC(C(=O)c1ccccc1)=C([S-])[S-].[K+].[K+]`, for which the Protective effect in the data set with Mus musculus [17] is reported as 17%.

As for `CS/C(=C\c1ccc2ccccc2[n+]1C)N1CCN(CCCO)CC1.[I-]`, the LD50 at 0.5 h in data set [16] is more than 10 mg/kg. In the data set on Mus musculus [4], this molecule came in with a survival at 4.7 mg/kg of 0%. Moreover, the survival at 9.4 mg/kg with Mus musculus [6] is 30%. This molecule also had a survival at 2.3 mg/kg with Mus musculus [9] of 0%.

`CCSC(=Cc1cccc[n+]1C)SCC.[I-]` displayed an LD50 at 0.5 h in data set [16] of 20 mg/kg. In the data set on Mus musculus [4], this molecule gave a survival at 4.7 mg/kg of 0%. For the same molecule, the survival at 9.4 mg/kg in the data set on Mus musculus [6] stood at 20%.

In the case of `CSC(=Cc1cccc(C)[n+]1C)SC.[I-]`, the LD50 at 0.5 h in data set [3] was determined as 50 mg/kg. This molecule had a survival at 4.7 mg/kg with Mus musculus [4] of 0%. In the data set with Mus musculus [5], this molecule displayed a survival at 18.8 mg/kg of 40%. The molecule further returned a survival at 9.4 mg/kg in the data set on Mus musculus [6] of 0%.

With `CS/C(=C\c1cccc[n+]1C)N1CCCCC1.[I-]`, in [16], the LD50 at 0.5 h was 25 mg/kg. Also, the survival at 2.4 mg/kg in the data set with Mus musculus [18] came to 30%. For the same molecule, in the data set on Mus musculus [4], the survival at 4.7 mg/kg stood at 20%. In the data set with Mus musculus [6], this molecule returned a survival at 9.4 mg/kg of 80%.

Take `Cc1ccc2c(ccc(CC(=S)[S-])[n+]2C)c1`: the survival at 150 mg/kg in the data set on Mus musculus [19] worked out at 10%. Besides, the survival at 37.5 mg/kg with Mus musculus [20] came out at 10%. The molecule also gave a survival at 75 mg/kg with Mus musculus [21] of 20%. This molecule displayed an LD50 at 0.5 h in data set [22] of 225 mg/kg.

`C[n+]1c(CC(=S)[S-])cccc1CC(=S)[S-].[I-].[Na+].[Na+]`: the 50% lethal dose (LD50) at 0.5 h in data set [23] and in [27] was more than 600 mg/kg in each case. In the data set on Mus musculus [24], the survival at 1200 mg/kg came out at 0%. For the same molecule, the survival at 300 mg/kg in the data set with Mus musculus [25] turned out to be 0%. The molecule also showed a survival at 600 mg/kg in the data set on Mus musculus [26] of 0%.
